Source: ChEMBL document CHEMBL1125428, “Development of 2,3-dihydro-6-(3-phenoxypropyl)-2-(2-phenylethyl)-5-benzofuranol (L-670,630) as a potent and orally active inhibitor of 5-lipoxygenase” (J Med Chem, 1992)

Columns and labels:
Rattus norvegicus [1] = assay: Total radioactivity in tissues of male sd rats dosed orally with H-labeled compound at 21 mg/kg after 30 min in kidney; assay type: functional; settings: route oral
Summary of the method: (§1)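 Male Sprague-Dawley rats received ³H-labelled drug (phenoxy ring, 3.96 μCi/mg) in PEG-400 by gavage at 21 mg/kg. Animals were killed at 5, 15, 30 min and at 1, 2, 4, 24 and 48 h. Homogenates were pooled per group, and total radioactivity was measured as the mean of duplicate combustions, in μg equiv/g. Two or three rats were used per point, except one rat at 24 and 48 h.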

Rattus norvegicus [2] = assay: Total radioactivity in tissues of male sd rats dosed orally with H-labeled compound at 21 mg/kg after 5 min in kidney; assay type: functional; settings: route oral; summary of the method: as §1
Rattus norvegicus [3] = assay: Total radioactivity in tissues of male sd rats dosed orally with H-labeled compound at 21 mg/kg after 1 hr in kidney; assay type: functional; settings: route oral; summary of the method: as §1
Rattus norvegicus [4] = assay: Total radioactivity in tissues of male sd rats dosed orally with H-labeled compound at 21 mg/kg after 24 hr r in lung; assay type: functional; settings: route oral; summary of the method: as §1
Rattus norvegicus [5] = assay: Total radioactivity in tissues of male sd rats dosed orally with H-labeled compound at 21 mg/kg after 15 min in plasma; assay type: functional; settings: route oral; summary of the method: as §1
Rattus norvegicus [6] = assay: Total radioactivity in tissues of male sd rats dosed orally with H-labeled compound at 21 mg/kg after 15 min in lung; assay type: functional; settings: route oral; summary of the method: as §1
Rattus norvegicus [7] = assay: Total radioactivity in tissues of male sd rats dosed orally with H-labeled compound at 21 mg/kg after 4 hr in plasma; assay type: functional; settings: route oral; summary of the method: as §1
Rattus norvegicus [8] = assay: Amount of radioactivity elute with H-labeled at 21 mg/kg after 1 hr using RP-HPLC. at a dose of 2.02 ug/g in lung of male sd rat.
Rattus norvegicus [9] = assay: Total radioactivity in tissues of male sd rats dosed orally with H-labeled compound at 21 mg/kg after 1 hr in plasma; assay type: functional; settings: route oral; summary of the method: as §1
Rattus norvegicus [10] = assay: Total radioactivity in tissues of male sd rats dosed orally with H-labeled compound at 21 mg/kg after 4 hr in kidney; assay type: functional; settings: route oral; summary of the method: as §1
Rattus norvegicus [11] = assay: Total radioactivity in tissues of male sd rats dosed intravenously with H-labeled compound at 21 mg/kg after 2 hr in liver; assay type: functional; settings: route intravenous
Summary of the method: (§2)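 Male Sprague-Dawley rats given ³H compound iv via femoral vein in PEG-400, 21 mg/kg, 3.96 μCi/mg. Killed at 2, 10, 30 min, 1, 2 and 4 h. Total radioactivity measured by combustion of composited tissue homogenates, in duplicate. Two or three rats per time point, one at 10 and 30 min.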

Rattus norvegicus [12] = assay: Total radioactivity in tissues of male sd rats dosed orally with H-labeled compound at 21 mg/kg after 4 hr in liver; assay type: functional; settings: route oral; summary of the method: as §1
Rattus norvegicus [13] = assay: Total radioactivity in tissues of male sd rats dosed intravenously with H-labeled compound at 21 mg/kg after 10 min in kidney; assay type: functional; settings: route intravenous; summary of the method: as §2
Rattus norvegicus [14] = assay: Total radioactivity in tissues of male sd rats dosed orally with H-labeled compound at 21 mg/kg after 30 min in plasma; assay type: functional; settings: route oral; summary of the method: as §1
Rattus norvegicus [15] = assay: Total radioactivity in tissues of male sd rats dosed intravenously with H-labeled compound at 21 mg/kg after 30 min in plasma; assay type: functional; settings: route intravenous
Rattus norvegicus [16] = assay: Total radioactivity in tissues of male sd rats dosed orally with H-labeled compound at 21 mg/kg after 48 hr in liver; assay type: functional; settings: route oral; summary of the method: as §1
Rattus norvegicus [17] = assay: Total radioactivity in tissues of male sd rats dosed intravenously with H-labeled compound at 21 mg/kg after 30 min in lung; assay type: functional; settings: route intravenous; summary of the method: as §2
Rattus norvegicus [18] = assay: Total radioactivity in tissues of male sd rats dosed orally with H-labeled compound at 21 mg/kg after 1 hr in liver; assay type: functional; settings: route oral; summary of the method: as §1
Rattus norvegicus [19] = assay: Total radioactivity in tissues of male sd rats dosed intravenously with H-labeled compound at 21 mg/kg after 4 hr in lung; assay type: functional; settings: route intravenous
Summary of the method: (§3)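 ³H label in the phenoxy ring, dissolved in PEG-400, specific activity 3.96 μCi/mg, given iv via femoral vein at 21 mg/kg to male Sprague-Dawley rats. Animals were killed at 2, 10, 30 min, 1, 2 and 4 h. Tissues from each group were pooled and homogenized, and total radioactivity was measured by combustion, averaged over duplicate combustions. Results are expressed as μg equiv/g. Two or three rats were used per time point.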

Rattus norvegicus [20] = assay: Total radioactivity in tissues of male sd rats dosed orally with H-labeled compound at 21 mg/kg after 15 min in kidney; assay type: functional; settings: route oral; summary of the method: as §1
[21] = Peak concentration of drug in rat plasma after oral dosing at 20 mg/kg. Concentration of parent compound was measured before (free) and after (total) beta-glucuronidase treatment; total 0.5 uM; assay type: ADME, organism-based; set-up: dose 20 mg/kg, route oral; settings: read-out: Plasma level
Rattus norvegicus [22] = assay: Amount of radioactivity elute with H-labeled at 21 mg/kg after 4 hr using RP-HPLC. at a dose of […] in lung of male sd rat.
Rattus norvegicus [23] = assay: Total radioactivity in tissues of male sd rats dosed orally with H-labeled compound at 21 mg/kg after 48 hr in kidney; assay type: functional; settings: route oral; summary of the method: as §1
Rattus norvegicus [24] = assay: Total radioactivity in tissues of male sd rats dosed intravenously with H-labeled compound at 21 mg/kg after 1 hr in liver; assay type: functional; settings: route intravenous; summary of the method: as §2
Rattus norvegicus [25] = assay: Total radioactivity in tissues of male sd rats dosed intravenously with H-labeled compound at 21 mg/kg after 4 hr in liver; assay type: functional; settings: route intravenous; summary of the method: as §3
Rattus norvegicus [26] = assay: Total radioactivity in tissues of male sd rats dosed orally with H-labeled compound at 21 mg/kg after 1 hr in lung; assay type: functional; settings: route oral; summary of the method: as §1
[27] = target: T1, Polyunsaturated fatty acid 5-lipoxygenase (Rattus norvegicus, UniProt P12527); assay: Tested for its inhibitory activity against arachidonic acid in rat 5-lipoxygenase.
T1 sequence (P12527 whole entry): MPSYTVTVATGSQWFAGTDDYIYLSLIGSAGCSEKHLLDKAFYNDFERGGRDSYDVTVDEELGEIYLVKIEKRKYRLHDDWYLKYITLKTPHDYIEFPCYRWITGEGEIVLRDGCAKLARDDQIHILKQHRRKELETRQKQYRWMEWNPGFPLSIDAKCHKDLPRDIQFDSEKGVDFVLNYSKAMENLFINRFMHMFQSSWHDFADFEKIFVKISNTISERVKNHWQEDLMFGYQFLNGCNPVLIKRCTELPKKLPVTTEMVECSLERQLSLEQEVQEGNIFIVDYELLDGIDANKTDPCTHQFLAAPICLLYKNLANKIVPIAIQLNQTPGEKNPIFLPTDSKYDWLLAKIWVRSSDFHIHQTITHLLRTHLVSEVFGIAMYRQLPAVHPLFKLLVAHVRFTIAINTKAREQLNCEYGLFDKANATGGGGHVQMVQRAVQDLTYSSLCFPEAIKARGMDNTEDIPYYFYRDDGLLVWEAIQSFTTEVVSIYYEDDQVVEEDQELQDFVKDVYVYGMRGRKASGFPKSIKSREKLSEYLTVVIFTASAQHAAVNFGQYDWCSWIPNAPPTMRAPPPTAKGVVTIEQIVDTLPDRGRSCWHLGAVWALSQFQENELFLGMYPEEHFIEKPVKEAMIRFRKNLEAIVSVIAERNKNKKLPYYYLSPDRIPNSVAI
Summary of the method: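 10000g supernatant from rat PMN leukocytes incubated 10 min with [14C]arachidonic acid. 5-Lipoxygenase activity taken as percentage conversion to 5-HETE plus 5,12-diHETEs.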

Rattus norvegicus [28] = assay: Total radioactivity in tissues of male sd rats dosed orally with H-labeled compound at 21 mg/kg after 30 min in lung; assay type: functional; settings: route oral; summary of the method: as §1

**Q.** Which results are given for Oc1cc2c(cc1CCCOc1ccccc1)OC(CCc1ccccc1)C2 (stereo not drawn)?
**A.** Total radioactivity (Rattus norvegicus [1]): 0.85 ug equiv g-1; Total radioactivity (Rattus norvegicus [2]): 9.12 ug equiv g-1; Total radioactivity (Rattus norvegicus [3]): 1.62 ug equiv g-1; Total radioactivity (Rattus norvegicus [4]): 0.1 ug equiv g-1; Total radioactivity (Rattus norvegicus [5]): 1.08 ug equiv g-1; Total radioactivity (Rattus norvegicus [6]): 190.97 ug equiv g-1; Total radioactivity (Rattus norvegicus [7]): 3.27 ug equiv g-1; Activity (Rattus norvegicus [8]): 56.3%; Total radioactivity (Rattus norvegicus [9]): 1.41 ug equiv g-1; Total radioactivity (Rattus norvegicus [10]): 2.75 ug equiv g-1; Total radioactivity (Rattus norvegicus [11]): 3.31 ug equiv g-1; Total radioactivity (Rattus norvegicus [12]): 13.77 ug equiv g-1; Total radioactivity (Rattus norvegicus [13]): 54.13 ug equiv g-1; Total radioactivity (Rattus norvegicus [14]): 1.09 ug equiv g-1; Total radioactivity (Rattus norvegicus [15]): 5.81 ug equiv g-1; Total radioactivity (Rattus norvegicus [16]): 0.11 ug equiv g-1; Total radioactivity (Rattus norvegicus [17]): 56.91 ug equiv g-1; Total radioactivity (Rattus norvegicus [18]): 10.93 ug equiv g-1; Total radioactivity (Rattus norvegicus [19]): 5 ug equiv g-1; Total radioactivity (Rattus norvegicus [20]): 5.5 ug equiv g-1; Cmax [21]: 300 nM; Activity (Rattus norvegicus [22]): 8.9%; Total radioactivity (Rattus norvegicus [23]): 0.03 ug equiv g-1; Total radioactivity (Rattus norvegicus [24]): 26.77 ug equiv g-1; Total radioactivity (Rattus norvegicus [25]): 9.87 ug equiv g-1; Total radioactivity (Rattus norvegicus [26]): 3.58 ug equiv g-1; IC50 [27]: 23 nM; Total radioactivity (Rattus norvegicus [28]): 4.11 ug equiv g-1
